Screening data from PubChem BioAssay.
KCNK9 block – inhibitors of human KCNK9 two-pore domain potassium channel. 310,000 tested, 1.2% active. Q9NPC2. B-score at 10 µM. AID 488922. HEK293 KCNK9, FluxOR thallium flux fluorescence; active compounds read low;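 active = ratio B-score over 3 SD below the library mean, with starting fluorescence within 5 SD of its mean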;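 note: negative B-score means less thallium flux so channel inhibition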
Kir21 block – blocks the mouse Kir2.1 inward-rectifier potassium channel; HEK293-Kir2.1, FluxOR thallium flux fluorescence; active compounds read low; B-score at 10 µM; P35561; 310,000 tested, 0.85% active;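 active = fluorescence ratio B-score at or below minus 3 SD of library scores, with starting-brightness B-score within 2 SD, cut at about -4.2 in these data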;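 note: channel flux triggered by added potassium and thallium sulfate stimulus; B-score of peak minus minimum fluorescence over baseline after thallium stimulus; more negative B-score means stronger Kir2.1 block with less thallium influx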
KCNK3 block – human KCNK3 channel inhibition, primary screen; O14649; CHO-KCNK3 thallium flux, FluxOR fluorescence; active compounds read low; B-score at 10 µM; 340,000 tested, 0.84% active; AID 602410;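 active = B-score under library mean minus 4 SD, starting fluorescence ratio at most library mean plus 5 SD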;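 note: more negative B-score means stronger inhibition of thallium flux through KCNK3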
hERG protect – shields human hERG channel from block by proarrhythmic agents. CHO-hERG, FluxOR thallium flux, dofetilide IC70 present. 310,000 tested, 0.51% active. AID 1511. Q12809. activation (rescue from dofetilide block), less the hit threshold, % at 10 µM;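 active = activation above the mean of controls blocked by dofetilide plus 5 SD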;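 note: thallium influx through hERG after potassium depolarization seen as dye fluorescence rise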
Target sequence (Q12809 whole entry, looked up): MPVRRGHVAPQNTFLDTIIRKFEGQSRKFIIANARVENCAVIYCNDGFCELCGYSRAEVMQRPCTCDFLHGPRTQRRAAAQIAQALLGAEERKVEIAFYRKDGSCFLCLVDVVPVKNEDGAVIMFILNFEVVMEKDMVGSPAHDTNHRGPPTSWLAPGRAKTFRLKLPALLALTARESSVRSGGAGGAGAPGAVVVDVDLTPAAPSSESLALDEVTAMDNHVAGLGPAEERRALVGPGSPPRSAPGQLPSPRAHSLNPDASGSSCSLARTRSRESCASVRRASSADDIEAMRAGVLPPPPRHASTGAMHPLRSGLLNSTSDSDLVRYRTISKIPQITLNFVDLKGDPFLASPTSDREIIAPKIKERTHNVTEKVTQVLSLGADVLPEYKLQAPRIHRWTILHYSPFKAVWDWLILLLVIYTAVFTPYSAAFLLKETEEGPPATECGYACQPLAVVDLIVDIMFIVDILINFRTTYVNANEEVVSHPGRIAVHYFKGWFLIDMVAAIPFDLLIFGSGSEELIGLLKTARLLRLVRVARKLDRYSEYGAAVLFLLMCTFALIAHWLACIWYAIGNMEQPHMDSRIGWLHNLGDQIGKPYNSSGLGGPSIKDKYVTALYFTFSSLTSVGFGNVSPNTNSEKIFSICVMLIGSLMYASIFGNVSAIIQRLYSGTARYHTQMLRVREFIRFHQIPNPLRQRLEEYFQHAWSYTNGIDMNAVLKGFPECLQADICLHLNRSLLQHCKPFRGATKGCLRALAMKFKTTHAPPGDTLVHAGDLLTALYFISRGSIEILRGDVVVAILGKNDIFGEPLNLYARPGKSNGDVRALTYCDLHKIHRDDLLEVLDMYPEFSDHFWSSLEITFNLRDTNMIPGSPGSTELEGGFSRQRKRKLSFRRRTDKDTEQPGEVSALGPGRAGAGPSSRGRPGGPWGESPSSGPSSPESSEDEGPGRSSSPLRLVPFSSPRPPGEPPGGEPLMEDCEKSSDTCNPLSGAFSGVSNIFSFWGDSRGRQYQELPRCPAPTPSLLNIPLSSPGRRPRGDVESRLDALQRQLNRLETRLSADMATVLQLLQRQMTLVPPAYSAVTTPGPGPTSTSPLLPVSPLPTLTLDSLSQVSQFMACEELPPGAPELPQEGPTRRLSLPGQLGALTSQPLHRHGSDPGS
KCNQ1 inh – human KCNQ1 channel inhibition | 310,000 tested, 1.3% active | P51787 | CHO-K1 KCNQ1, FluxOR thallium flux fluorescence; active compounds read high | B-score at 10 µM;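 active = compounds whose thallium flux B-score, printed positive for inhibition, exceeds three library SD while starting fluorescence stays within three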;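 note: channel opened by potassium depolarization with thallium stimulus after 20 min compound exposure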
KCNQ1 act – potentiators or activators of human KCNQ1 potassium channel | P51787 | CHO-K1 KCNQ1, thallium flux FluxOR fluorescence; active compounds read high | B-score at 10 µM | 310,000 tested, 0.35% active | AID 2648;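 active = fluorescence ratio B-score, a plate-corrected score, at least three library SD, with initial intensity B-score within 5 SD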
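Assay system: stable KCNQ1 CHO-K1 line; medium: assay buffer, equal DMSO in all wells; timing: 90 min dye loading and 20 min compound exposure, both at room temperature; technique: kinetic FluxOR thallium fluorescence, 10-s 1-Hz baseline, 110-s post-stimulus read; read-out basis: B score of baseline-normalized fluorescence ratio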
* = called active by the depositor; i = inactive; . = not tested or not shown. Sampled rows, rich in hits. Any-hit rate of the full collection: about 3.7%.

SMILES	KCNK9 block	Kir21 block	KCNK3 block	hERG protect	KCNQ1 inh	KCNQ1 act
Clc1ccc(SCCOCCN2CCCCCC2)cc1	i	-0.74	i	-5	i	i
COc1ccc(-c2csc(NC(C)c3nc4cc(Cl)c(N5CCCCC5)cc4n3CCOCCO)n2)cc1 (centres undefined)	i	0.77	i	-10	i	i
O=C(Nc1ccc(Cl)cn1)C1CCCN(c2ncnc3c2nc2n3CCCCC2)C1 (centres undefined)	i	0.2	i	-15	i	i
Cc1ccc(NC(=O)CN(C)C(=O)COC(=O)CNS(=O)(=O)c2ccc(F)c(F)c2F)cc1	i	0.54	i	-4	i	i
CCOC(=O)c1ccc(N=c2sc(C(=O)OC)cc(=O)n2-c2ccc(C(=O)OCC)cc2)cc1	i	0.04	i	-10	6*	i
O=C(NC(=S)Nc1nc2ccccc2s1)c1ccco1	i	0.11	i	9.2*	i	34*
Cc1nnc(NC(=O)CN2CCN(Cc3ccc(F)cc3Cl)CC2)s1	i	0.35	i	6.3*	i	i
C=CCSc1nc2c(cnn2-c2ccccc2)c(=O)n1N	i	0.01	i	-6	i	i
Cc1cc(S(=O)(=O)NCc2ccccc2)ccc1OCC(=O)NCC1CCCO1 (centres undefined)	i	1.2	i	-13	i	i
Clc1ccc(Cl)c(OCCCCNCc2ccccc2)c1	i	-12*	i	-16	i	i
CCOC(=O)Cc1csc(SCC(=O)Nc2cccc(Cl)c2)n1	i	1	i	-9	i	i
Cc1cc(NC(=O)c2ccc(F)cc2F)n(-c2nc3ccccc3[nH]2)n1	i	0.52	i	0	i	i
Cc1cc(Nc2ccccc2)nn1C(=O)c1ccc(Cl)cc1	-7.7*	-0.63	i	-5	i	i
Cc1ccccc1-n1c(SCC(=O)N/N=C/C=C/c2ccccc2[N+](=O)[O-])nc2ccccc2c1=O	i	0.14	i	-7	i	i
COc1cccc(NC(=O)CSc2nnc3ccc(-c4ccccn4)nn23)c1	i	0.3	i	-4	i	i
Cc1nn(CC(=O)N(C)c2c(N)n(Cc3ccccc3)c(=O)[nH]c2=O)c(C)c1[N+](=O)[O-]	.	.	i	.	.	.
CC[n+]1ccc(/C=C/c2c[nH]c3ccccc23)cc1	i	-5.9	i	-24	10*	i
O=C1CSC(c2ccccc2F)N1c1cc(Cl)ccc1O (centres undefined)	i	-6*	i	-18	i	i
O=C(Nc1ccccc1N1CCCCC1)c1ccc([N+](=O)[O-])o1	.	.	i	.	.	.
CNC(=O)c1c(NC(=O)c2nc3ccccc3s2)sc2c1CCC2	-7.8*	0.01	i	-19	8*	i
CNC(=S)Nc1sc2c(c1C(=O)OC)CCC2	i	0.15	i	11*	i	16*
Cc1ccc(COC(=O)c2cccc(S(=O)(=O)N3CCCCC3)c2)cc1	.	.	-11*	.	.	.
Cc1ccc(-n2c(C)cc(C3=NNC(=NC4CC4)SC3)c2C)cc1C	i	-2.1	i	-24	7*	i
COCCN(CCOC)Cc1c(O)ccc2c1O/C(=C\c1ccc(C)o1)C2=O	i	-6.8	i	-22	9*	i
CCC(=O)Nc1cc(-c2nn3c(C)nnc3s2)ccc1C	i	-0.21	i	-4	i	8*
SMILES	KCNK9 block	Kir21 block	KCNK3 block	hERG protect	KCNQ1 inh	KCNQ1 act
CC1=CC(C/C(C)=C/COc2ccc3ccc(=O)oc3c2)OC1=O (centres undefined)	i	0.12	i	-10	i	i
CCCc1cc(=O)[nH]c(SCC(=O)Nc2cccc(S(=O)(=O)N3CCCCC3)c2)n1	.	.	i	.	.	.
O=C(N/N=C/c1ccccn1)c1[nH]c2ccc([N+](=O)[O-])cc2c1-c1ccccc1	i	-2.5	i	-19	10*	i
CCN1CCN(CCNC(=O)c2ccc(/C=C3\Sc4ccccc4N(Cc4ccccc4F)C3=O)cc2)CC1	i	-4.7*	i	-31	7*	i
O=C(COC(=O)c1cc(Cl)ccc1[N+](=O)[O-])NCc1ccc(Cl)cc1Cl	-7.3*	1.2	i	-10	i	i
O=C(C1CCOCC1)N1CCCC(N2CCN(c3cccc(C(F)(F)F)c3)CC2)C1 (centres undefined)	i	-1	i	-6	i	i
